Assay outcomes: PubChem BioAssay, The Scripps Research Institute Molecular Screening Center
Compounds with a hit are over-represented: about 2% of the library has one in this group of screens.
SIAE primary – human SIAE inhibitors, primary screen, biochemical, fluorescence polarization, FP-Rh probe, 1536-well HTS. AID 1053197, 2014. inhibition, % at 9.66 µM. 370,000 tested, 0.69% active. SIAE FP-Rh probe binding. Sialate O-acetylesterase (Homo sapiens), Q9HAT2;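 active = inhibition above a cutoff: mean of compounds within the control limits plus 3 SD of those, cut at about 17% in these data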;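 note: 0% = plate median of compound wells and 100% = probe without SIAE protein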
PAD4 FP inh – human PAD4 inhibitors, primary screen, biochemical, fluorescence polarization, 1536-well format; inhibition, % at 6.36 µM; 330,000 tested, 0.41% active; Protein-arginine deiminase type-4 (Homo sapiens), Q9UM07; AID 485272, 2010; recombinant PAD4, RCA probe fluorescence polarization;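 active = percent inhibition above a cutoff equal to the mean of all tested compounds plus 3 SD, cut at about 15% in these data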;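 note: 0% = PAD4 with RCA probe and DMSO and 100% = probe without PAD4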
Target sequence (Q9UM07 whole entry, looked up): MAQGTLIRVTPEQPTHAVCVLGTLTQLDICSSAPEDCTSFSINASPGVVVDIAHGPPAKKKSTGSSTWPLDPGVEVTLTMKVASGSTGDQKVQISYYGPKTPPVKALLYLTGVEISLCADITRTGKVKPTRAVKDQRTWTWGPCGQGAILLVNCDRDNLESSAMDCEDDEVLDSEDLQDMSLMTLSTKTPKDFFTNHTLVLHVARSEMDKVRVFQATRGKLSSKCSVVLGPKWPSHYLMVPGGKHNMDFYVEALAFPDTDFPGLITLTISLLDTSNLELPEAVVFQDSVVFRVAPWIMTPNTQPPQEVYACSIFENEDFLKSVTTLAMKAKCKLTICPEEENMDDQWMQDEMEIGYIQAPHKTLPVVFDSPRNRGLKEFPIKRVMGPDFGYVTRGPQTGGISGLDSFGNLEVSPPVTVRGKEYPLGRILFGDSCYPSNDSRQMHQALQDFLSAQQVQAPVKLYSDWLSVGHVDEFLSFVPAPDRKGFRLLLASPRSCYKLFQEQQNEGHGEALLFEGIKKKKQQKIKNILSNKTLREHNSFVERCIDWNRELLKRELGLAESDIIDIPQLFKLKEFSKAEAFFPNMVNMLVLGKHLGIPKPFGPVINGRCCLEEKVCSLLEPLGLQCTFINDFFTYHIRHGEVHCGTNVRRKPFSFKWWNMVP
TDP2 inh – human TDP2 enzyme inhibitors, primary screen, biochemical, epi absorbance, recombinant enzyme; Tyrosyl-DNA phosphodiesterase 2 (Homo sapiens), O95551; T5PNP hydrolysis, p-nitrophenol absorbance 415 nm; inhibition, % at 12.8 µM; 370,000 tested, 0.34% active;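 active = inhibition above the mean of all tested compounds plus 3 SD, set per campaign, cut at about 25% in these data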;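 note: 0% = DMSO with enzyme and 100% = buffer with substrate but no TDP2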
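test system = human TDP2 enzyme | input = TDP2 enzyme at 120 nM final | medium = 50 mM Tris-HCl pH 7.5 with Mg2+, KCl, DTT, BSA | also added = T5PNP substrate, 5 mM | times = 2 h at 37 °C | technique = epi absorbance | benchmarks = high control without enzyme, low control DMSO plus TDP2 | replication = each compound tested once, singlicate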
ABHD4 inh – ABHD4 inhibitors, primary screen, biochemical, fluorescence polarization, mouse | (Lyso)-N-acylphosphatidylethanolamine lipase (Mus musculus), Q8VD66 | purified mABHD4, FP-Rh probe fluorescence polarization | inhibition, % at 8.92 µM | 370,000 tested, 0.54% active | AID 720543, 2013;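 active = inhibition exceeding the mean over every tested compound plus 3 SD, cut at about 30% in these data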;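 note: 0% = plate median of compound wells and 100% = S159A mutant with DMSO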
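Test system: mABHD4 protein; Read-out basis: % inhibition; Incubation: 45 min + 60 min at 25 °C; Repeats: single replicate; Technique: fluorescence polarization with parallel and perpendicular emission, 525/598 nm; Compound: 8.92 µM, single dose; Benchmarks: full inhibition S159A mutant plus DMSO, zero as sample-well median.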
TCR-CD3 inh – inhibitors of human TCR-CD3 interaction, primary screen, biochemical, fluorescence, TAMRA-labeled TCR probe | 360,000 tested, 0.37% active | inhibition, % at 9.4 µM | T-cell receptor (TCR); in the data active = inhibition above about 19%;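 note: recombinant mutant TCR 2C K166C tagged with TAMRA read by polarization; 0% = receptor in buffer alone and 100% = receptor with positive control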
HTRA1 inhibitor – HTRA1 serine protease inhibitors, primary screen, biochemical, fluorescence polarization, HTS. Q92743. recombinant HTRA1, FP-rhodamine activity-based probe. inhibition, % at 5.96 µM. 340,000 tested, 0.5% active. AID 504803, 2011; in the data active = inhibition above about 36%;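 note: 0% = enzyme with DMSO and 100% = wells lacking enzyme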
PAD4 FP conf – human PAD4 inhibitors, confirmation, biochemical, fluorescence polarization. shares compounds with PAD4 FP inh. recombinant PAD4, RCA probe fluorescence polarization. inhibition, % at 6.36 µM. 1,200 tested, 28% active;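 active = mean inhibition across replicates above the hit cutoff set by the earlier primary screen, cut at about 15% in these data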;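 note: inhibitors block active-site labeling by the probe so polarization falls; 0% = PAD4 with probe and DMSO and 100% = probe without PAD4 enzyme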
Active calls of the source: *; . = not tested or not shown.

SMILES | SIAE primary | PAD4 FP inh | TDP2 inh | ABHD4 inh | TCR-CD3 inh | HTRA1 inhibitor | PAD4 FP conf
COc1cccc(OCc2cc(/C=N/Nc3ccc(C(=O)O)cc3)ccc2OC)c1 | 3 | -1 | -8 | 34* | 0 | -61 | .
COCCOC(=O)C(C#N)c1nc2ccccc2nc1N1CCCC1 (centres undefined) | 0 | 18* | 0 | 9 | 1 | 0 | 9
CC(C)(C)c1ccc(Cn2nnc3c(=O)[nH]c(C4CCCN(C(=O)Cc5cccs5)C4)nc32)cc1 (centres undefined) | -5 | 1 | -4 | -9 | 0 | -38 | .
CSc1nnc(SCC#N)s1 | 3 | 3 | 13 | 3 | 7 | . | .
Cc1ccc(C)c(S(=O)(=O)N2CCCOC2CNC(=O)C(=O)NC2CCCC2)c1 (centres undefined) | -5 | 0 | 3 | 0 | -1 | -2 | .
COc1ccc(C(=O)N/C(=C/c2cccnc2)C(=O)N2CCCCCC2)cc1OC | 10 | 4 | -9 | 1 | 4 | 7 | .
O=C(CN1CCN(c2ccccn2)CC1)Nc1nc2ccccc2s1 | 10 | 18* | 4 | -2 | -1 | -5 | 6
Cc1ccccc1-n1sc2cc(F)ccc2c1=O | 5 | 21* | 13 | 15 | 2 | 0 | 28*
Cc1cc(C(=O)c2ccc3ccccc3c2)c(C)o1 | 0 | -4 | -10 | -6 | 1 | . | .
Cc1ccc(-n2sc3ccccc3c2=O)cc1S(=O)(=O)N1CCCCC1 | -5 | 25* | -12 | -10 | 3 | -2 | .
CC1=CC2(C(Cc3ccccc3)N(CC3CC3)C(=NC(=O)c3ccccc3)N2C(=O)OCc2ccccc2)n2c(=O)n(-c3ccccc3)c(=O)n2C1 (centres undefined) | 4 | . | -6 | 5 | . | . | .
CCCCN1C(=O)C(CC(=O)NCCN2CCOCC2)CC(C(=O)N2CCOCC2)=C1C (centres undefined) | -5 | . | 8 | 4 | 2 | 8 | .
COc1ccc(C2CCc3cc4c(cc3C2=NO)OCO4)cc1OC (centres undefined) | 1 | . | 3 | -3 | -1 | 1 | .
O=C(NCC(c1ccco1)N1CCCCC1)C(c1ccccc1)c1ccccc1 (centres undefined) | 7 | 8 | 16 | 2 | 6 | -2 | .
COc1ccc(Br)cc1/C=N/Nc1cccc(C(=O)O)c1 | 0 | 3 | -4 | 20 | 5 | -2 | .
O=c1oc2ccc(NS(=O)(=O)c3cccc4cccnc34)cc2s1 | 14 | 36* | -12 | -39 | -6 | 22 | 23*
CN1CCN(Cc2c(O)ccc3occ(C(=O)c4ccccc4)c23)CC1 | 0 | -4 | -5 | 3 | 6 | 7 | .
CN(C(=O)c1ccc(NC(=O)Cc2cccc([N+](=O)[O-])c2)cc1)C1CC1 | 8 | 35* | -1 | 4 | -1 | 6 | 4
COc1ccccc1C(=O)N1CCN(C(=O)[C@H]2O[C@@H](n3ccc(=O)[nH]c3=O)[C@H](O)[C@@H]2O)CC1 | 5 | . | -8 | 2 | -2 | . | .
O=C(NC(=S)NC1CCN(Cc2ccccc2)CC1)c1ccc(F)cc1 | -2 | 33* | 4 | 2 | -6 | -6 | 37*
COc1ccccc1N1C(=O)c2ccc(C(=O)Nc3cccc(C(C)=O)c3)cc2C1=O | -45 | 37* | -11 | 2 | 5 | -26 | 34*
N#CC1(C#N)C(c2ccccc2)OC23CCCCC2C1(C#N)C(=N)O3 (centres undefined) | 11 | 12 | 8 | 24 | 16 | 21 | .
